From PubChem BioAssay
Compounds with a hit are over-represented: about 2.4% of the library has one in this group of screens.
MC4R ag barr – activates human MC4R beta-arrestin recruitment; activation, % at 8.9 µM; AID 540308; U2OS MC4R beta-arrestin complementation, luminescence; percent of melanotan II response, DMSO zero; 360,000 compounds, 0.98% hits; P32245;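 active = activation above a per-plate cutoff, the mean activation of sample wells on that plate plus 3 SD, cut at about 8% in these data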
MOR-DOR ag – agonists of human mu-delta opioid receptor heterodimerization. P35372+P41143. cells, OPRM1-OPRD1 heterodimerization, luminescence. activation, % at 9.3 µM. 340,000 compounds, 0.3% hits;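 note: 0% = vehicle-treated cells and 100% = reference agonist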
HTR5A inv ag – counter-screen for OPRM1-OPRD1 inverse agonists: human HTR5A inverse agonism; HTR5A cell line, luminescence; 340,000 compounds, 0.083% hits; inhibition, % at 9.3 µM; in the data active = inhibition mostly above about 23%, no sharp cut-off; inactive = mostly below about 18%;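 note: 0% = cells with DMSO and 100% = no-cell wells with DMSO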
Target sequence (P47898 whole entry, looked up): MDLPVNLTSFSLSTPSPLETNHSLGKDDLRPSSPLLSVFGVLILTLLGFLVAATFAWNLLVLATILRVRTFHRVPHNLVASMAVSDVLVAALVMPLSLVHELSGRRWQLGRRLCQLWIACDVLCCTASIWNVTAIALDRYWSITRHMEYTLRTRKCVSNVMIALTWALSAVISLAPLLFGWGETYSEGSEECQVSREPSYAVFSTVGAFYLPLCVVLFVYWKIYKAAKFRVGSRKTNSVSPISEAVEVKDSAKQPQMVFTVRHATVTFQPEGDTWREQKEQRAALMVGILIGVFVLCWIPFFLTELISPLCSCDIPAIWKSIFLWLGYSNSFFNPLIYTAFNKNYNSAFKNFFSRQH
HTR5A ag – activates human HTR5A in OPRM1-OPRD1 agonist counter-screen; P47898; HTR5A agonist assay, luminescence, cell-based; activation, % at 9.3 µM; 340,000 compounds, 0.61% hits; AID 504692; in the data active = activation mostly above about 9.5%, no sharp cut-off; inactive = mostly below about 7.6%;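 note: 0% = cells with vehicle only and 100% = reference agonist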
MC4R antagonist – blocks human MC4R cAMP signaling; MC4R-expressing cells, MTII-stimulated cAMP, LANCE TR-FRET; 360,000 compounds, 0.48% hits; P32245; inhibition, % at 6.5 µM;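 active = inhibition above its plate's cutoff, the mean of tested wells on that plate plus 3 SD, cut at about 29% in these data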;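 note: 0% = Melanotan II alone and 100% = Melanotan II plus saturating MCL0020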
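Assay system: U2OS-MC4R stable cell line; Also added: Melanotan II; Technique: Eu-cAMP/anti-cAMP TR-FRET, emission 671 nm; Times: 30-min compound, 1-h challenge, 1-h detection, room temperature.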
MOR-DOR inv ag – inverse agonists of human mu-delta opioid receptor heterodimerization; cell-based MOR-DOR heterodimer luminescence, inverse agonism; AID 504357; inhibition, % at 9.3 µM; P35372+P41143; 340,000 compounds, 0.21% hits; in the data active = inhibition above about 22%, passing the limit was not always enough;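 note: 0% = cells with DMSO and 100% = wells without cells with DMSO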
MOR-DOR ag conf – OPRM1-OPRD1 heterodimer agonism, confirmation. shares compounds with MOR-DOR ag. cells, MOR-DOR heterodimerization, luminescence complementation. activation, % at 9.3 µM. 830 compounds, 45% hits;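 note: 0% = vehicle-treated cells and 100% = reference agonist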
HTR5A ag ctr2 – counter-screen for OPRM1-OPRD1 agonists: human HTR5A agonism; shares compounds with MOR-DOR ag; HTR5A agonist counterscreen, cell luminescence; activation, % at 9.3 µM; 830 compounds, 8% hits; AID 504905; in the data active = activation above about 17%;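 note: 0% = vehicle-treated cells and 100% = reference agonist response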
Numbers without * were called inactive; i = inactive; . = no result shown. Cut-off read from the data, not from the text of the source, unless noted: active = activation above about 18%; inactive = the rest.

SMILES	MC4R ag barr	MOR-DOR ag	HTR5A inv ag	HTR5A ag	MC4R antagonist	MOR-DOR inv ag	MOR-DOR ag conf	HTR5A ag ctr2
COc1ccc(OC)c(N(CC(=O)Nc2cccnc2)S(=O)(=O)c2ccc(OC)c(OC)c2)c1	0	0	14	-6	4	1	.	.
CCOC(=O)CN1C(=O)N[C@@H](CCc2ccccc2)[C@H](C(=O)OC)[C@H]1C	0	-1	-21	8	1	6	.	.
CC(C)=CCN1CCN(CCC2=C(C)CCCC2(C)C)CC1CCO (stereo not drawn)	-2	24*	0	3	1	-170	0	1
CC1CN(C)C(C)c2c1oc1ccc(N)cc21 (stereo not drawn)	2	72*	-12	-3	1	-373	58*	4
N#Cc1ccc(Sc2ccccn2)c([N+](=O)[O-])c1	-1	1	-5	2	-9	-4	.	.
Cc1cc(C(=O)COc2ccc(F)cc2Br)c(C)n1C1CC1	-3	-1	28	-1	2	3	.	.
CC(=O)c1ccc(NC(=O)CNCC(c2ccccc2)N(C)C)cc1 (stereo not drawn)	-1	1	-6	-3	12	-5	.	.
O=C(NC(=S)Nc1ccccn1)c1cccc([N+](=O)[O-])c1	0	-3	-1	-1	0	13	.	.
CCCOc1ccc(C(=O)Nc2ccc(N3CCN(C(=O)c4ccco4)CC3)cc2)cc1	2	23*	3	0	1	-119	1	-6
O=C1Nc2ccc(Br)cc2/C1=C/C(=O)c1ccccc1	-3	18*	-17	4	5	-80	7	0
COc1cc2c(cc1NC(=O)C(C)Sc1ccc(NC(C)=O)cc1)oc1ccccc12 (stereo not drawn)	-2	20*	-8	2	17	-114	0	-1
CCOC(=O)C1=C(Cc2ccc(F)cc2)C(=O)c2ccccc2C1=O	4	18*	0	5	10	-100	2	27*
Cc1c([N+](=O)[O-])cc(C(=O)Nc2ccc(Cc3ccncc3)cc2)cc1[N+](=O)[O-]	2	5	-15	5	4	-34	.	.
COc1cc(/C=N/n2cnnc2-n2nc(C)cc2C)cc([N+](=O)[O-])c1O	-1	-4	-3	-4	-10	21	.	.
O=C(CC(=O)c1cc(Cl)ccc1O)c1ccccc1	2	1	-12	4	-3	-7	.	.
COCCCN1CN(S(=O)(=O)c2ccc(C)cc2C)c2nc3ccccc3nc21	2	-3	5	1	-5	17	.	.
O=C(Nc1cccc(C(F)(F)F)c1)c1csc([C@H]2C[C@H](O)[C@@H](CO)O2)n1	0	.	.	.	12	.	.	.
CSc1ccccc1C(=O)N1CCC2(CC1)CC(=O)c1ccccc1O2	-2	-3	8	-3	-3	16	.	.
Cc1cc(C)c(-c2cc(C(=O)Nc3cc(C)ccc3C)[nH]n2)c(O)c1	2	20*	-15	4	7	-95	10	0
Cc1ccc2nc(-c3ccc(NC(=O)Cc4cccs4)cc3)[nH]c2c1	9.4*	23*	18	-8	15	-135	18	6
CCn1c(-c2ccccc2)c(C(=O)CCl)c2ccccc21	-2	66*	33	14	17	-331	-2	6
O=C(OC1C2CCC1C1CN(CCc3ccccc3)CC12)c1ccccc1 (stereo not drawn)	0	18*	-9	3	3	-109	60*	2
CCOC(=O)C1(CCc2ccccc2)CCN(Cc2ccc(OC)cc2)CC1	-3	129*	3	-1	5	i	7	8
CN(C)C(CNC(C(=O)Nc1ccc([N+](=O)[O-])cc1Br)c1ccccc1)c1ccccc1 (stereo not drawn)	0	66*	35	10	1	-318	79*	4
O=C(COC(=O)C1CCC1)NCc1ccc(Cl)cc1Cl	-3	-1	-4	-2	3	3	.	.
SMILES	MC4R ag barr	MOR-DOR ag	HTR5A inv ag	HTR5A ag	MC4R antagonist	MOR-DOR inv ag	MOR-DOR ag conf	HTR5A ag ctr2
Cc1cc(F)cc(-c2cc(C(=O)NCc3ccco3)[nH]n2)c1	0	.	.	.	1	.	.	.
CCOC(=O)c1c2c(n(Cc3ccccc3)c1C)C(=O)C(=O)c1ccccc1-2	2	19*	-32	8	-7	-85	16	0
Cc1ccc(-c2nnc(SCC(=O)N/N=C/c3ccc(C)s3)n2-c2ccc(C)cc2)cc1	-1	18*	-16	1	4	-87	10	2
C[C@H]1CN([C@@H](C)CO)C(=O)c2cccc(NC(=O)Nc3ccc(C(F)(F)F)cc3)c2O[C@@H]1CN(C)S(=O)(=O)c1ccc(Cl)cc1	1	2	-8	8	18	-10	.	.
Cc1cccc(OCCC(=O)NCC(c2ccccc2)N(C)C)c1 (stereo not drawn)	-2	28*	17	3	-3	-144	49*	2
Nc1nc(CCl)nc(Nc2ccc3ccccc3c2)n1	15*	80*	-35	13	14	-396	10	13
O=C(Nc1ccc2c(c1)C(=O)N(c1ccccc1)C2=O)c1cccs1	3	18*	-23	6	8	-91	17	9
CC(C)(C)c1ccc(C(=O)N2CCNCC2)cc1	0	-1	1	-2	9	7	.	.
C[C@@H](NC(=O)c1[nH]cnc1C(=O)Nc1ccccc1F)c1ccccc1	0	.	.	.	2	.	.	.
Cc1ccc(C(C2=C(O)CC(C)(C)CC2=O)C2C(=O)CC(C)(C)CC2=O)s1 (stereo not drawn)	-1	0	-11	6	13	3	.	.
CN(C)CCNC(=O)c1cccc(-c2cnc3c(NC=O)cc(-c4ccc(F)cc4)cn23)c1	-1	.	.	.	-12	.	.	.
COc1ccc(C(CNC(=O)Cc2cccs2)N(C)C)cc1 (stereo not drawn)	0	85*	-3	0	4	i	-5	-4
C=CCn1c(SCC(=O)Nc2nnc(CC)s2)nnc1-c1ccncc1	-3	0	1	0	25	-1	.	.
CC[n+]1c(/C=C/N(C)c2ccccc2)n(-c2ccccc2)c2ccc(-c3nc4ccccc4s3)cc21	16*	22*	-37	9.9*	11	-104	-2	-5
